Assay [1] has as its target Estrogen receptor beta (Homo sapiens) (UniProt Q92731). Put plainly: Relative binding affinity towards estrogen receptor 2 determined by a competitive radiometric binding assay using 10 nM [3H]estradiol as the radioligand. In outline:
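Competitive radiometric binding with purified human ERβ and 10 nM [3H]estradiol tracer. Hydroxylapatite captured the bound complex. Incubation was at 0 °C for 18–24 h. Competitors were dissolved in 1:1 DMF:TEA. RBA is relative to estradiol (100%). Duplicate independent experiments were run, with CV <0.3.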

For assay [2], the target named is T1, Estrogen receptor (Homo sapiens) (UniProt P03372).
T1 sequence (whole entry): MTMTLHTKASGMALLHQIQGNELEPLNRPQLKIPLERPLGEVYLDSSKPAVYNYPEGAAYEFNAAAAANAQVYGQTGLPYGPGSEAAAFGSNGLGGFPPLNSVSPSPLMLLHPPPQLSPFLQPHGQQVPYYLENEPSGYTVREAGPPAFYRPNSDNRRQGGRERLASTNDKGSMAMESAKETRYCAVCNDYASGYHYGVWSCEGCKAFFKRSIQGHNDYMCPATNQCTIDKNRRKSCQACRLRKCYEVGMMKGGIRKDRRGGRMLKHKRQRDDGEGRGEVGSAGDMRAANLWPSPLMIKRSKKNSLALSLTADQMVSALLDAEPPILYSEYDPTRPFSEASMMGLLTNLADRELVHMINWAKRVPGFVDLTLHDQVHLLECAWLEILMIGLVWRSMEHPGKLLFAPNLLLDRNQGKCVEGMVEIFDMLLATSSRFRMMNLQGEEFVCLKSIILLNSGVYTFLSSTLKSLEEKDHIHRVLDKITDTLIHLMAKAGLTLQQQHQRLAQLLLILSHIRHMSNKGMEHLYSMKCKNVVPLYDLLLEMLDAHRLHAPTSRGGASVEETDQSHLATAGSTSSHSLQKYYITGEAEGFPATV
The experiment in a line: Relative binding affinity (RBA) for ER alpha (Estrogen receptor alpha) determined by a competitive radiometric binding assay using 10 nM [3H]estradiol as the radioligand. In a few lines:
(§1)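 Competitive radiometric binding with purified human ERα and 10 nM [3H]estradiol tracer. Bound receptor–ligand complex was adsorbed on hydroxylapatite. Incubation was at 0 °C for 18–24 h. Unlabeled competitors were dissolved in 1:1 DMF:TEA. RBA is expressed relative to estradiol (100%). Duplicate separate experiments were run, with CV <0.3.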

Assay [3] concerns Estrogen receptor (Ovis aries). Put plainly: Relative binding affinity (RBA) for ER alpha using lamb uterine cytosol determined by a competitive radiometric binding assay using 10 nM [3H]estradiol as the radioligand. Particulars: Uterus.
Assay [4] addresses T1, Estrogen receptor (Homo sapiens). Put plainly: Relative binding affinity for Estrogen receptor alpha compared 10 nM [3H]estradiol. In a few lines: as §1

Chain of Estrogen receptor beta (Homo sapiens) (Q92731 whole entry): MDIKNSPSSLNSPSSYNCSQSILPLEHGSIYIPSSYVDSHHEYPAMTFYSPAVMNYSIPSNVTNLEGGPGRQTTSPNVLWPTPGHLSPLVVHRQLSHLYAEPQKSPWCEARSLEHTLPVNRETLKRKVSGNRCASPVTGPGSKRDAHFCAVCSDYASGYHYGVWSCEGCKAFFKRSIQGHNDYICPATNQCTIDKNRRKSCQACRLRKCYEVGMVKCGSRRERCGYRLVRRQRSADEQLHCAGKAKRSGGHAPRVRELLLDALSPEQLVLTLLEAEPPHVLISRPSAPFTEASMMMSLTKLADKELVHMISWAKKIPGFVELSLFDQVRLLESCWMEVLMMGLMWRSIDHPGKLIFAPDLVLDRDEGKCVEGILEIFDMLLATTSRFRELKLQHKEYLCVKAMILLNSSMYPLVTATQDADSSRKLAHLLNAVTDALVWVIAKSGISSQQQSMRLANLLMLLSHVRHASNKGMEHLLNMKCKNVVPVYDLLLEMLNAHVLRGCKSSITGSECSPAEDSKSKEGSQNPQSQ

As to `CCc1c(-c2ccc(O)cc2)oc(-c2ccccc2)c1-c1ccccc1`, the relative binding affinity (RBA) in assay [1] came to 3.4; in assay [2], 10.8; in assay [3], 0.44.
Turning to `CCc1c(-c2ccc(O)cc2)oc(-c2ccc(O)cc2)c1-c1ccc(O)cc1`, the relative binding affinity (RBA) was found to be 140 in assay [2] and 6.5 in assay [3].
In assay [3], `Oc1ccc(-c2cc(-c3ccc(O)cc3)c(-c3ccccc3)o2)cc1` had a relative binding affinity (RBA) of 0.04.
For `CCCCc1c(-c2ccc(O)cc2)oc(-c2ccc(O)cc2)c1-c1ccc(O)cc1`, the relative binding affinity (RBA) in assay [1] is 3.9; in assay [2], 21; in assay [3], 1.3.
In assay [3], `CCc1c(-c2ccc(O)cc2)cc(-c2ccccc2)n1-c1ccc(O)cc1` gave a relative binding affinity (RBA) of 0.5.
With `CCc1c(-c2ccc(O)cc2)oc(-c2ccccc2)c1-c1ccc(O)cc1`, the relative binding affinity (RBA) in assay [1] was found to be 7.1; in assay [2], 82; in assay [3], 4.6.
As to `CCc1c(-c2ccccc2)oc(-c2ccc(O)cc2)c1-c1ccc(O)cc1`, the results for the relative binding affinity (RBA) in assay [1], in assay [2] and in assay [3] were 4.5, 14.8 and 0.45, respectively.
Consider `CCc1c(-c2ccccc2)oc(-c2ccc(O)cc2)c1-c1ccccc1`, for which the relative binding affinity (RBA) in assay [1] amounted to 2; in assay [2], 6.8; in assay [3], 0.1.
The like results for `Cc1c(-c2ccc(O)cc2)oc(-c2ccc(O)cc2)c1-c1ccc(O)cc1` were, in that order, 0.62, 40 and 2.9.
The like results for `CCCc1c(-c2ccc(O)cc2)oc(-c2ccccc2)c1-c1ccc(O)cc1` were, in that order, 15, 140 and 3.6.
The like results for `CCc1c(-c2ccc(O)cc2)oc(-c2ccc(O)cc2)c1-c1ccccc1` were, in that order, 3, 16.5 and 0.7.
In assay [3], `Oc1ccc(-c2cc(-c3ccccc3)c(-c3ccc(O)cc3)s2)cc1` showed a relative binding affinity (RBA) of 0.03.
Consider `CCCc1c(-c2ccc(O)cc2)nn(-c2ccc(O)cc2)c1-c1ccc(O)cc1`, for which the relative binding affinity (RBA) in assay [4] is 49.
For the compound `Oc1ccc(-c2oc(-c3ccc(O)cc3)c(-c3ccc(O)cc3)c2-c2ccc(O)cc2)cc1`, the values for the relative binding affinity (RBA) in assay [1], in assay [2] and in assay [3] were 0.25, 8.7 and 0.84, respectively.
The like results for `CCc1c(-c2ccccc2)oc(-c2ccccc2)c1-c1ccc(O)cc1` were, in that order, 0.07, 0.15 and 0.02.
`Oc1ccc(-c2cc(-c3ccccc3)c(-c3ccc(O)cc3)o2)cc1`: the relative binding affinity (RBA) in assay [3] is 0.13.
Take `CCCc1c(-c2ccc(O)cc2)oc(-c2ccc(O)cc2)c1-c1ccc(O)cc1`: the figures for the relative binding affinity (RBA) in assay [1], in assay [2] and in assay [3] were 1.8, 100 and 3.6, respectively.
Compound `Oc1ccc(-c2cc(-c3ccc(O)cc3)c(-c3ccccc3)s2)cc1` had a relative binding affinity (RBA) in assay [3] of 0.04.
For the compound `CC(C)Cc1c(-c2ccc(O)cc2)nn(-c2ccc(O)cc2)c1-c1ccc(O)cc1`, the relative binding affinity (RBA) in assay [1] was determined as 0.89; in assay [4], 75.

These data come from ChEMBL document CHEMBL1134677, “Synthesis and biological evaluation of a novel series of furans: ligands selective for estrogen receptor alpha” (J Med Chem, 2001).
